Measured values published in ChEMBL document CHEMBL4334542, “Antimalarial N 1,N 3-Dialkyldioxonaphthoimidazoliums: Synthesis, Biological Activity, and Structure-activity Relationships” (ACS Med Chem Lett, 2020).
Active and inactive are the calls of the source. No cut-off for these calls is given here.

Experiments:
Plasmodium falciparum [1] = experiment: Antimalarial activity against asexual stage of Plasmodium falciparum Dd2 infected in erythrocytes assessed as reduction in parasite growth incubated for 48 hrs under hypoxic condition by Hoechst 33342 staining based flow cytometry; type: functional, organism-based; details: Dd2, 48 h
Summary of the method: (§1)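 Asexual Dd2 and 3D7 parasites in erythrocytes; DNA content of infected cells measured by Hoechst 33342 staining and FACS. IC50 is the concentration giving 50% of the net fluorescence of untreated control cultures; mean ± SD of n = 3 separate determinations.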

Plasmodium falciparum [2] = experiment: Antimalarial activity against asexual stage of Plasmodium falciparum 3D7 infected in erythrocytes assessed as reduction in parasite growth incubated for 48 hrs under hypoxic condition by Hoechst 33342 staining based flow cytometry; type: functional, organism-based; details: 3D7, 48 h; summary of the method: as §1
CHO-K1 = experiment: Cytotoxicity against CHOK1 cells assessed as reduction in cell viability incubated for 48 hrs by CellTiter 96 aqueous one solution assay; type: cell-based; details: Cricetulus griseus, CHO-K1, 48 h
Summary of the method: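 Cell growth measured by a tetrazolium dye assay. IC50 is the concentration reducing growth by 50% relative to untreated cultures; mean ± SD of n = 3 separate determinations.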

Plasmodium falciparum [3] = experiment: Antimalarial activity against Plasmodium falciparum NF54 incubated for 48 hrs by [3H]-hypoxanthine incorporation assay; type: functional, organism-based
Plasmodium falciparum [4] = experiment: Antimalarial activity against Plasmodium falciparum K1 incubated for 48 hrs by [3H]-hypoxanthine incorporation assay; type: functional, organism-based
Plasmodium falciparum [5] = experiment: Antimalarial activity against Plasmodium falciparum TM90C2B incubated for 48 hrs by [3H]-hypoxanthine incorporation assay; type: functional, organism-based
Plasmodium falciparum [6] = experiment: Antimalarial activity against asexual stage of Plasmodium falciparum NF54 assessed as reduction in parasite growth incubated for 96 hrs by SYBR Green I dye-based fluorescence assay; type: functional, organism-based; details: NF54, 96 h
Summary of the method: (§2)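 Asexual NF54, K1 and W2 parasites; proliferation read as SYBR Green I fluorescence. IC50 is the concentration giving 50% of the net SYBR Green I fluorescence of untreated control cultures; mean ± SEM of n = 3 independent biological replicates.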

Plasmodium falciparum [7] = experiment: Antimalarial activity against asexual stage of Plasmodium falciparum K1 assessed as reduction in parasite growth incubated for 96 hrs by SYBR Green I dye-based fluorescence assay; type: functional, organism-based; details: K1, 96 h; summary of the method: as §2
Plasmodium falciparum [8] = experiment: Antimalarial activity against asexual stage of Plasmodium falciparum W2 assessed as reduction in parasite growth incubated for 96 hrs by SYBR Green I dye-based fluorescence assay; type: functional, organism-based; details: W2, 96 h
Plasmodium falciparum [9] = experiment: Antimalarial activity against Plasmodium falciparum NF54 early gametocytes transfected with luciferase gene incubated for 48 hrs by luciferase reporter gene assay; type: functional, organism-based; details: NF54, 48 h
Summary of the method: (§3)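 Gametocytes of NF54-Pfs16-GFP-Luc, early (>95% stage II/III) or late (>90% stage IV/V); luciferase read-out. IC50 is the concentration giving 50% reduction of luminescence; mean ± SEM of n = 3 independent biological replicates.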

Plasmodium falciparum [10] = experiment: Antimalarial activity against Plasmodium falciparum NF54 late gametocytes transfected with luciferase gene incubated for 48 hrs by luciferase reporter gene assay; type: functional, organism-based; details: NF54, 48 h; summary of the method: as §3
[11] = Redox cycling activity of the compound […] measured after 45 mins by phenol red reagent based horseradish peroxidase coupled assay
Summary of the method: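 Redox cycling EC50 determined by the phenol red horseradish peroxidase assay.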

Plasmodium falciparum [12] = experiment: Antimalarial activity against asexual stage of Plasmodium falciparum 3D7 infected in O-positive erythrocytes assessed as reduction in parasite growth incubated for 72 hrs by SYBR Green I dye-based spectrophotometric analysis; type: functional, organism-based; details: 3D7, 72 h
Plasmodium falciparum [13] = experiment: Antimalarial activity against sexual stage of Plasmodium falciparum 3D7 gametocytes assessed as reduction in parasite growth incubated for 3 days by alamar blue staining based assay; type: functional, organism-based; details: 3D7, 72 h
Plasmodium falciparum [14] = experiment: Antimalarial activity against asexual stage of Plasmodium falciparum NF54 assessed as reduction in parasite growth at 1 uM incubated for 96 hrs by SYBR Green I dye-based fluorescence assay relative to control; type: functional; set-up: scale not given: the % may be the effect or the level left

| IC50 (Plasmodium falciparum [9]) [nM] | IC50 (Plasmodium falciparum [10]) [nM] | SMILES | IC50 (Plasmodium falciparum [1]) [nM] | IC50 (Plasmodium falciparum [2]) [nM] | IC50 (CHO-K1) [nM] | IC50 (Plasmodium falciparum [6]) [nM] | IC50 (Plasmodium falciparum [7]) [nM] | IC50 (Plasmodium falciparum [8]) [nM] | also measured |
| --- | --- | --- | --- | --- | --- | --- | --- | --- | --- |
| – | – | CC[n+]1c2c(n(C(C)C)c1C)C(=O)c1ccccc1C2=O | 11.7 | 61.5 | 15100 | – | – | – | – |
| – | – | O=C1C(O)=C([C@H]2CC[C@H](c3ccc(Cl)cc3)CC2)C(=O)c2ccccc21 [ATOVAQUONE] | 2.5 | 2.8 | – | – | – | – | IC50 (Plasmodium falciparum [3]): 0.4 nM; IC50 (Plasmodium falciparum [4]): 0.5 nM; IC50 (Plasmodium falciparum [5]): 11500 nM |
| – | – | CCCn1c2c([n+](CCC)c1C)C(=O)c1ccccc1C2=O | 11.3 | 26.9 | 16200 | – | – | – | – |
| – | – | CCCC[n+]1c2c(n(CCC)c1C)C(=O)c1ccccc1C2=O | 20.9 | 18.8 | 26800 | – | – | – | – |
| 337 | 812 | Cc1n(CC(C)C)c2c([n+]1CC(C)C)C(=O)c1ccccc1C2=O | – | – | – | 9.19 | 12.5 | 5.75 | – |
| 139 | 832 | Cc1n(CC(C)C)c2c([n+]1C1CC1)C(=O)c1ccccc1C2=O | – | – | – | 3.94 | 5.85 | 2.55 | – |
| – | – | CCOc1ccc(-[n+]2c3c(n(C)c2C)C(=O)c2ccccc2C3=O)cc1 | – | – | – | – | – | – | EC50 (Plasmodium falciparum [12]): 1 nM; EC50 (Plasmodium falciparum [13]): 93 nM |
| – | – | O=C1C=CC(=O)C=C1 [BENZOQUINONE] | – | – | – | – | – | – | Activity (Plasmodium falciparum [14]): 20 - 40% |
| 33 | 1020 | CC[n+]1c2c(n(CC(C)C)c1C)C(=O)c1ccccc1C2=O | – | – | – | 1.63 | 3.1 | 1.62 | – |
| 361 | 174 | CCCCCCCCCCCC[n+]1c2c(n(CC(C)C)c1C)C(=O)c1ccccc1C2=O | – | – | – | 4.3 | 11.2 | 5.5 | – |
| – | – | Cc1n(C(C)C)c2c([n+]1C1CC1)C(=O)c1ccccc1C2=O | 25 | 15.8 | 14600 | – | – | – | – |
| – | – | COCC[n+]1c2c(n(Cc3cnccn3)c1C)C(=O)c1ccccc1C2=O [SEPANTRONIUM BROMIDE] | 45.9 | 38.6 | – | – | – | – | – |
| – | – | Cc1nc2c(n1C)C(=O)c1ccccc1C2=O | – | – | – | – | – | – | Activity (Plasmodium falciparum [14]): <=50%; Activity [11]: inactive |
| – | – | CCn1c(C)nc2c1C(=O)c1ccccc1C2=O | – | – | – | – | – | – | Activity (Plasmodium falciparum [14]): <=50%; Activity [11]: inactive |
| – | – | Cc1n(C)c2c([n+]1C(C)C)C(=O)c1ccccc1C2=O | 16.1 | 4.8 | 4700 | – | – | – | – |
| – | – | CCCCn1c2c([n+](C3CC3)c1C)C(=O)c1ccccc1C2=O | 20.8 | 182 | 10100 | – | – | – | – |
| 229 | 689 | Cc1n(CC(C)C)c2c([n+]1C(C)C)C(=O)c1ccccc1C2=O | – | – | – | 2.36 | 4.22 | 1.96 | – |
| 41 | 1090 | Cc1n(CC(C)C)c2c([n+]1C)C(=O)c1ccccc1C2=O | – | – | – | 1.92 | 3.4 | 1.85 | – |
| 95 | 143 | CN(C)c1ccc2nc3ccc(N(C)C)cc3[s+]c2c1 [METHYLENE BLUE ANHYDROUS] | – | – | – | – | – | – | – |
| – | – | CCCn1c(C)nc2c1C(=O)c1ccccc1C2=O | – | – | – | – | – | – | Activity (Plasmodium falciparum [14]): <=50%; Activity [11]: inactive |
| 181 | 275 | CCCC[n+]1c2c(n(CC(C)C)c1C)C(=O)c1ccccc1C2=O | – | – | – | 7.2 | 9.85 | 5.1 | – |

| SMILES | IC50 (Plasmodium falciparum [9]) [nM] | IC50 (Plasmodium falciparum [10]) [nM] | IC50 (Plasmodium falciparum [1]) [nM] | IC50 (Plasmodium falciparum [2]) [nM] | IC50 (CHO-K1) [nM] | IC50 (Plasmodium falciparum [6]) [nM] | IC50 (Plasmodium falciparum [7]) [nM] | IC50 (Plasmodium falciparum [8]) [nM] | also measured |
| --- | --- | --- | --- | --- | --- | --- | --- | --- | --- |
| CCCn1c2c([n+](C(C)C)c1C)C(=O)c1ccccc1C2=O | 162 | 567 | 8 | 4 | 26800 | 2.28 | 3.1 | 2.2 | IC50 (Plasmodium falciparum [3]): 1 nM; IC50 (Plasmodium falciparum [4]): 2.1 nM; IC50 (Plasmodium falciparum [5]): 1.8 nM; Activity [11]: Active |
| CCCCn1c2c([n+](CC)c1C)C(=O)c1ccccc1C2=O | 268 | 320 | 9.1 | 4.2 | 37000 | 1.64 | 2.4 | 2.88 | IC50 (Plasmodium falciparum [3]): 1 nM; IC50 (Plasmodium falciparum [4]): 1.8 nM; IC50 (Plasmodium falciparum [5]): 1.4 nM; Activity [11]: Active |
